Pf Dd2 growth: P. falciparum Dd2 growth inhibitors, primary screen, SYBR Green fluorescence, single dose replicates; activity change, % at 10 µM; 72 h; active compounds read low; actives 2.3% (n = 94,000); in the data active means activity change below about -80%; inconclusive means no clear call, values can overlap the other calls
KDM4C inh: inhibitors of GASC-1 (KDM4C) histone demethylase, primary screen, biochemical, single concentration HTS; inhibition, % at 12.5 µM; actives 0.15% (n = 96,000); GST-KDM4C 2-372, H3K9me3 peptide, LANCE TR-FRET; Lysine-specific demethylase 4C (Homo sapiens), Q9H3R0;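 active means mean replicate inhibition above about 25%, with at least 55% of replicates also reaching it, limit read from the data, passing the limit was not always enough; inconclusive means only one of those two conditions met; inactive means neither condition met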
Target sequence (Q9H3R0 2-372 limits assumed): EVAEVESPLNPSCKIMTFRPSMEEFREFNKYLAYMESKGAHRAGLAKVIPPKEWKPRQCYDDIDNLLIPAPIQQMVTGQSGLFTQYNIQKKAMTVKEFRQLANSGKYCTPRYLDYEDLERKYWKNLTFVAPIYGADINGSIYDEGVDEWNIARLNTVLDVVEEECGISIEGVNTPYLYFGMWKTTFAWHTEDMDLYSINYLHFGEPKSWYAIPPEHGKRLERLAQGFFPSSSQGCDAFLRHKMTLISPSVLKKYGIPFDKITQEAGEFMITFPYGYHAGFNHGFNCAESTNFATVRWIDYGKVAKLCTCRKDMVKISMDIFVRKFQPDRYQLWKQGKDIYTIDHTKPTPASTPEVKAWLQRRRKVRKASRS
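Test system – GST-tagged GASC-1 (JMJD2C) catalytic fragment, aa 2-372 · Medium – HEPES buffer, pH 7.5, plus ascorbate · Reagent – H3K9me3 peptide with Fe(II)/2OG · Compound – one test concentration per compound · Timing – 30 min reaction, 60 min detection, RT · Technique – TR-FRET with Eu antibody and ULight streptavidin, EDTA stop · Read-out basis – inhibition from TR-FRET ratio decrease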
T cruzi growth-1: T. cruzi intracellular proliferation inhibitors, primary screen, cell-based, beta-gal Tulahuen parasites, NIH3T3 host, luminescence. actives 5.9% (n = 77,000). T. cruzi beta-gal in NIH3T3, GalScreen luminescence, 90 h. inhibition, % at 8.34 µM;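 active means mean inhibition above about 93%, with at least 55% of replicates each passing it, limit read from the data, passing the limit was not always enough; inconclusive means only one of those two conditions holds; inactive means neither condition holds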
IDH1 R132H inh: inhibitors of IDH1 R132H reductase, primary screen, biochemical, plate reader, single point; inhibition, % at 10 µM; AID 624101, 2012; diaphorase/resazurin fluorescence, 60 min; Isocitrate dehydrogenase [NADP] cytoplasmic (Homo sapiens), O75874; actives 0.18% (n = 70,000); in the data active means inhibition above about 34%; inconclusive means no clear call, values can overlap the other calls; inactive means below about 11%;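 further: 0% = DMSO and 100% = no enzyme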
T cruzi growth-2: T. cruzi intracellular proliferation inhibitors, confirmation, cell-based, NIH3T3 host, beta-gal parasite, luminescence, cherry-pick; shares compounds with T cruzi growth-1; T. cruzi beta-gal in NIH3T3, GalScreen luminescence, 90 h; inhibition, % at 8.35 µM; actives 72% (n = 5,600); AID 651739, 2012;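 active means mean replicate inhibition above about 95% and at least 55% of replicates individually reaching it, limit read from the data; inconclusive means only one of the two criteria is met; inactive means neither criterion is met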
T cruzi growth-3: inhibitors of intracellular T. cruzi replication, confirmation, NIH3T3 host cells, beta-gal parasites, cherry-pick, set 2; shares compounds with T cruzi growth-1; T. cruzi beta-gal in NIH3T3, GalScreen luminescence, 90 h; inhibition, % at 2.09 µM; actives 21% (n = 5,600); AID 651740, 2012;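 active means mean inhibition above about 95%, with at least 55% of replicates also reaching it, limit read from the data; inconclusive means meets just one of the two conditions; inactive means meets neither condition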;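 further: plate controls were neutral control median for no effect and positive control median for full effect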
3T3 cytotox: cytotoxicity in mouse NIH/3T3 fibroblasts, confirmation, cytotoxicity control for T. cruzi proliferation inhibitor project, cell-based, cherry-pick, single point | shares compounds with T cruzi growth-1 | NIH/3T3 viability, CellTiter-Glo ATP luminescence, 90 h | cytotoxicity (signal decrease), % at 8.35 µM | actives 14% (n = 5,600) | AID 651742, 2012;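 active means mean signal decrease across replicates above about 35% based on untreated-well scatter, with enough replicates individually passing, limit read from the data; inconclusive means no rule stated though some were filed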;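 further: 0% = median of neutral control wells and 100% = median of positive control wells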
NIH3T3 tox 2: NIH/3T3 fibroblast cytotoxicity, confirmation, cytotoxicity control, cell-based, cherry-pick, single point, set 2 | AID 651744, 2012 | NIH/3T3 viability, CellTiter-Glo ATP luminescence, 90 h | shares compounds with T cruzi growth-1 | actives 56% (n = 5,600) | inhibition, % at 24.9 µM;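 active means mean loss of cell viability signal at or above a set limit, and enough replicates individually reaching it; inconclusive means meets only the mean limit or only the replicate share; inactive means meets neither condition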;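 further: 0% = median of neutral control wells and 100% = median of positive control wells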
An asterisk follows results filed as active; ? = inconclusive; · = not tested or not shown. This is a sample that favours compounds with a hit; in the whole collection about 5.8% have one here.

SMILES	Pf Dd2 growth	KDM4C inh	T cruzi growth-1	IDH1 R132H inh	T cruzi growth-2	T cruzi growth-3	3T3 cytotox	NIH3T3 tox 2
C[C@H]1CCCCO[C@H](CN(C)C(=O)Nc2ccc(F)cc2)[C@@H](C)CN([C@@H](C)CO)C(=O)c2cc(NC(=O)Nc3ccccc3)ccc2O1	-51	0	?	·	108*	88	15	11
C[C@H]1CN([C@@H](C)CO)C(=O)c2cccc(NC(=O)CCCCCC(=O)Nc3ccccc3N)c2O[C@@H]1CN(C)Cc1ccncc1	-16	-1	·	-1	·	·	·	·
C[C@H](CO)N1C[C@H](C)[C@H](CN(C)C(=O)Nc2ccc(F)cc2)Oc2ncc(-c3cccc(F)c3)cc2C1=O	-11	0	-15	-1	·	·	·	·
C[C@@H]1CN([C@@H](C)CO)C(=O)c2cc(NC(=O)Nc3ccc(F)cc3)ccc2O[C@@H](C)CCCCO[C@H]1CN(C)C(=O)C1CCCCC1	-52	0	82	2	·	·	·	·
COc1ccc(-c2ccc([C@@H]3[C@H]4CN(C(=O)NC(C)C)CCCCN4[C@H]3CO)cc2)cc1	11	0	69	·	·	·	·	·
Cn1cnc(CCNC(=O)C[C@H]2CC[C@@H]3[C@H](COC[C@@H](O)CN3C(=O)Nc3ccc(C(F)(F)F)cc3)O2)c1	-44	0	114*	·	100*	34	31	22
COC(=O)[C@@H]1[C@@H](CO)[C@@H]2Cn3c(ccc(C4=CCCCC4)c3=O)[C@@H]2N1CCC(F)(F)F	·	4	18	·	·	·	·	·
C[C@@H]1CCCCO[C@H](CN(C)S(=O)(=O)c2cn(C)cn2)[C@@H](C)CN([C@@H](C)CO)C(=O)c2cc(NS(C)(=O)=O)ccc2O1	-25	1	-51	-2	·	·	·	·
C[C@@H]1CCCCO[C@H](CN(C)CC2CC2)[C@H](C)CN([C@@H](C)CO)C(=O)c2cc(NC(=O)C3CCCCC3)ccc2O1	·	-1	·	3	·	·	·	·
C[C@@H]1CN([C@H](C)CO)C(=O)c2ccccc2-c2ccccc2CO[C@H]1CN(C)S(=O)(=O)c1cccs1	14	1	?	·	89	15	21	?
Cc1ccc(S(=O)(=O)N(C)C[C@@H]2Oc3ncc(C#CCN(C)C)cc3C(=O)N([C@H](C)CO)C[C@@H]2C)cc1	5	1	14	0	·	·	·	·
Cc1ccccc1S(=O)(=O)N1CCCCN2[C@@H](CO)[C@@H](c3ccc(C#CCN(C)C)cc3)[C@@H]2C1	-53	3	99*	·	107*	89	?	103*
COc1ccc(NC(=O)N(C)C[C@@H]2OCCCC[C@H](C)Oc3ccc(NC(=O)c4ccccc4)cc3C(=O)N([C@H](C)CO)C[C@@H]2C)cc1	?	3	42	1	·	·	·	·
COc1ccccc1-c1ccc2c(c1)O[C@@H](CN(C)C(=O)c1ccncc1)[C@@H](C)CN([C@H](C)CO)S2(=O)=O	-1	0	105*	-4	94	76	4	?
C[C@H]1CN([C@@H](C)CO)C(=O)c2cc(NC(=O)CCCN(C)C)ccc2O[C@@H]1CN(C)S(C)(=O)=O	-1	1	104*	-2	-7	-7	-14	9
CC(C)C#Cc1cnc2c(c1)C(=O)N([C@H](C)CO)C[C@H](C)[C@H](CN(C)C(=O)Nc1ccc(F)cc1)O2	-18	-1	116*	1	-51	28	15	86*
COc1cccc(-c2ccc([C@@H]3[C@H](CO)N4CCCCN(C(=O)NC(C)C)C[C@@H]34)cc2)c1	1	-1	102*	·	105*	51	-3	48*
C[C@@H]1CN([C@@H](C)CO)C(=O)c2cccc(NS(=O)(=O)c3ccc(F)cc3)c2O[C@H]1CN(C)Cc1ccc(C(=O)Nc2ccccc2N)cc1	-68	-1	·	3	·	·	·	·

Screening data deposited in PubChem by Broad Institute.
